Source: ChEMBL document CHEMBL1124666, “Novel linked antiviral and antitumor agents related to netropsin and distamycin: synthesis and biological evaluation” (1989)

What was measured:
[1] = system: Human alphaherpesvirus 2; assay: Minimum inhibitory concentration against Herpes simplex virus 2(G); type: functional
[2] = system: L1210; assay: Inhibitory effect on the proliferation of murine leukemia (L1210) cells; type: functional; settings: Mus musculus, read-out: ID50 (the source's name)
[3] = system: Vaccinia virus; assay: Minimum inhibitory concentration against vaccinia virus embryonic skin muscle cell cultures; type: functional; settings: Orthopoxvirus vaccinia
[4] = system: Human alphaherpesvirus 1; assay: Minimum inhibitory concentration against Herpes simplex virus 1(KOS); type: functional
[5] = system: P388; assay: Inhibitory effect on the proliferation of murine leukemia (P388) cells; type: functional; settings: Mus musculus, read-out: ID50 (the source's name)
[6] = system: Vaccinia virus; assay: Minimum inhibitory concentration against Vaccinia virus; type: functional; settings: Orthopoxvirus vaccinia
[7] = system: Vaccinia virus; assay: Minimum inhibitory concentration against vaccinia virus in Vero cell cultures of experiment 1; type: functional; settings: Orthopoxvirus vaccinia
[8] = system: Vesicular stomatitis virus; assay: Minimum inhibitory concentration against Vesicular stomatitis virus; type: functional
[9] = system: Vaccinia virus; assay: (§1) Minimum inhibitory concentration against vaccinia virus in primary rabbit kidney cell cultures of experiment 2; type: functional; settings: Orthopoxvirus vaccinia
[10] = system: Vaccinia virus; assay: as §1; type: functional, Orthopoxvirus vaccinia
[11] = system: Vaccinia virus; assay: Minimum inhibitory concentration against vaccinia virus in Vero cell cultures of experiment 2; type: functional; settings: Orthopoxvirus vaccinia
[12] = system: Vaccinia virus; assay: Minimum cytotoxic concentration against vaccinia virus embryonic skin muscle cell cultures; type: functional; settings: Orthopoxvirus vaccinia
[13] = system: Vaccinia virus; assay: Minimum cytotoxic concentration against vaccinia virus in Vero cell cultures; type: functional; settings: Orthopoxvirus vaccinia
[14] = system: Calf thymus DNA; assay: Relative binding constant to calf thymus DNA; type: nucleic-acid assay; settings: Bos taurus
Summary of the method: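 Ethidium displacement: Tris-EDTA buffer pH 8 with 1.3 μM ethidium bromide and calf thymus DNA (1.35 μM final); drug aliquots added, fluorescence read after a few minutes' equilibration (excitation 525 nm, emission 600 nm). Drug level giving 50% fluorescence decrease converted to relative binding constant taking ethidium binding constant as 10^7 M-1.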

[15] = system: Vaccinia virus; assay: Minimum cytotoxic concentration against vaccinia virus in HeLa cell cultures; type: functional; settings: Orthopoxvirus vaccinia
[16] = system: Vaccinia virus; assay: Minimum inhibitory concentration against vaccinia virus in primary rabbit kidney cell cultures of experiment 1; type: functional; settings: Orthopoxvirus vaccinia
[17] = Inhibitory effect on the proliferation of human T-lymphoblast (Molt/4F) cells; type: functional; settings: read-out: ID50 (the source's name)
[18] = Minimum cytotoxic concentration in primary rabbit kidney (PRK) cell cultures; type: functional, Oryctolagus cuniculus
[19] = system: Vaccinia virus; assay: Minimum cytotoxic concentration against vaccinia virus in primary rabbit kidney cell cultures; type: functional; settings: Orthopoxvirus vaccinia
[20] = system: FM3A; assay: Inhibitory effect on the proliferation of murine mammary carcinoma (FM3A) cells; type: functional; settings: Mus musculus, read-out: ID50 (the source's name)
[21] = system: Raji; assay: Inhibitory effect on the proliferation of human B lymphoblast (Raji) cells; type: functional; settings: read-out: ID50 (the source's name)
[22] = system: L1210; assay: Inhibitory effect on the proliferation of murine leukemia (L1210 ) cells; type: functional; settings: Mus musculus, read-out: ID50 (the source's name)
[23] = system: P388; assay: Concentration which leads to inhibitory effect on the proliferation of murine leukemia (P388) cells; type: functional; settings: Mus musculus, read-out: ID50 (the source's name)
Summary of the method: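 Murine P388 leukaemia cells grown in Fischer's medium with 10% fetal calf serum. Compounds dissolved in water, or sonicated and given as a suspension if poorly soluble. Cells seeded at 1 × 10^5 per well and grown 72 h at 37 °C in humidified 5% CO2 with drug. Viability read by MTT formazan optical density at 570 nm (reference 630 nm).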

[24] = system: Vaccinia virus; assay: Minimum cytotoxic concentration against embryonic skin muscle cell cultures; type: functional; settings: Orthopoxvirus vaccinia
Summary of the method: (§2)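 Host cell cultures (primary rabbit kidney, HeLa, Vero, or E6SM embryonic skin-muscle cells, as named) exposed to compound. Minimum cytotoxic concentration taken as the concentration required to cause a microscopically detectable alteration of normal cell morphology.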

[25] = Inhibitory effect on the proliferation of human T-lymphoblast (Molt/4F ) cells; type: functional; settings: read-out: ID50 (the source's name)
[26] = system: Raji; assay: Inhibitory effect on the proliferation of human B lymphoblast (Raji ) cells; type: functional; settings: read-out: ID50 (the source's name)
[27] = system: Vaccinia virus; assay: Minimum cytotoxic concentration against Vero cell cultures; type: functional; settings: Orthopoxvirus vaccinia; summary of the method: as §2
[28] = system: Vaccinia virus; assay: Minimum cytotoxic concentration against primary rabbit kidney cell cultures; type: functional; settings: Orthopoxvirus vaccinia; summary of the method: as §2
[29] = system: PRK; assay: Compound was evaluated for the minimum cytotoxic concentration in primary rabbit kidney (PRK) cell cultures; type: functional; settings: Oryctolagus cuniculus; summary of the method: as §2
[30] = system: Vaccinia virus; assay: Minimum cytotoxic concentration against HeLa cell cultures; type: functional; settings: Orthopoxvirus vaccinia; summary of the method: as §2
[31] = system: FM3A; assay: Inhibitory effect on the proliferation of murine mammary carcinoma (FM3A ) cells; type: functional; settings: Mus musculus, read-out: ID50 (the source's name)
[32] = Inhibition of Moloney Murine Leukemia Associated Reverse Transcriptase; type: functional, Mus musculus
[33] = system: Vaccinia virus; assay: Minimum cytotoxic concentration against vaccinia virus against embryonic skin muscle cell cultures; type: functional; settings: Orthopoxvirus vaccinia
[34] = system: Vaccinia virus; assay: Minimum inhibitory concentration against vaccinia virus in HeLa cell cultures; type: functional; settings: Orthopoxvirus vaccinia
[35] = Orthopoxvirus vaccinia, read-out: MIC

SMILES	MIC [1] [µg/mL]	MIC [3] [µg/mL]	MIC [4] [µg/mL]	IC50 [5] [µg/mL]	MIC [6] [µg/mL]	MIC [7] [µg/mL]	MIC [8] [µg/mL]	MIC [10, 35] [µg/mL]	MIC [11] [µg/mL]	MCC [13] [µg/mL]	Binding constant [14] [M⁻¹]	MCC [15] [µg/mL]	MIC [16] [µg/mL]	MCC [18] [µg/mL]	MCC [19] [µg/mL]	ID50 [32] [µg/mL]	also measured
Cl.Cl.Cn1cc(NC(=O)c2cc(NC(=O)Nc3cc(C(=O)Nc4cc(C(=O)NCCC(=N)N)n(C)c4)n(C)c3)cn2C)cc1C(=O)NCCC(=N)N	20	2	> 10	8	7	20	> 40	20	20	> 40	5.6e+07	> 40	7	>40	40	–	IC50 [2]: > 100 µg/mL; MIC [9]: 7 µg/mL; MCC [12]: 100 µg/mL; IC50 [17]: > 100 µg/mL; IC50 [20]: > 100 µg/mL; IC50 [21]: > 100 µg/mL
Cl.Cl.Cn1cc(NC(=O)CCC(=O)Nc2cc(C(=O)NCCC(=N)N)n(C)c2)cc1C(=O)NCCC(=N)N	> 40	70	> 100	–	20	> 400	> 100	400	> 400	–	–	–	300	–	–	>400	IC50 [22]: > 100 µg/mL; IC50 [23]: > 20 µg/mL; MIC [10]: >400 µg/mL; MCC [24]: > 400 µg/mL; IC50 [25]: > 100 µg/mL; IC50 [26]: > 100 µg/mL; MCC [27]: > 400 µg/mL; MCC [28]: > 400 µg/mL; MCC [29]: > 100 µg/mL; MCC [30]: > 400 µg/mL; IC50 [31]: > 100 µg/mL
Cl.Cl.Cn1cc(NC(=O)c2cc(NC(=O)CCCCCCCCCC(=O)Nc3cc(C(=O)Nc4cc(C(=O)NCCC(=N)N)n(C)c4)n(C)c3)cn2C)cc1C(=O)NCCC(=N)N	20	0.2	> 10	18	2	> 40	> 40	–	–	100	1.9e+07	100	2	>40	> 40	10.3	MCC [33]: > 40 µg/mL; MIC [34]: 20 µg/mL
